Like-named read-outs stand apart in the source and are kept apart here.
Assays:
K-562 = assay: MTT anti-proliferative assay; format: cell-based, human; settings: read-out: IC50 ± SD, K-562
KG-1a = assay: MTT anti-proliferative assay; format: cell-based, human; settings: read-out: IC50 ± SD, KG-1a
Jurkat = assay: MTT anti-proliferative assay; format: cell-based, human; settings: read-out: IC50 ± SD, Jurkat
EGFR = EGFR (Homo sapiens, UniProt P00533); assay: EGFR kinase assay; format: biochemical
c-Src = c-Src (Homo sapiens, UniProt P12931); assay: Src kinase assay; format: biochemical
IL-6 = IL-6 ELISA in K-562 cells; format: cell-based, human; settings: Homo sapiens, K562, 24 h, read-out: IL-6 protein levels (% of control)
In short: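 K-562 cells exposed 24 h to vehicle (DMSO), test compound at 10 μM or dexamethasone (positive control). IL-6 secreted into cell-free supernatant quantified by human IL-6 ELISA kit. Expressed as % of vehicle control, mean ± SD of three independent experiments, each in triplicate. Time course: in 12-well plates, medium changed when compound (10 μM) added, and media sampled at 0, 1, 4, 8, 12, 24, 48 h.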

STAT3 = STAT3 activation assay; format: cell-based, human; settings: K-562 cells, 10 μM, 24 h, nuclear extracts
In short: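 K562 cells seeded overnight in 10 cm plates, then given vehicle, test compound (10 μM) or WP1066 (positive control) for 24 h. Nuclear fractions extracted by kit. STAT3 activation measured in nuclear extracts by TransAM STAT3 ELISA per manufacturer. Mean ± SD of three independent experiments, each in triplicate.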

RPMI-8226 cell line = assay: NCI in vitro one dose anticancer assay; format: cell-based; settings: Homo sapiens, RPMI-8226, 48 h, read-out: % growth inhibition
In short: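 NCI protocol. Test compound added once at 10−5 M to ~60 human tumour lines from nine subpanels. Incubated 48 h at 37 °C, 5% CO2, 95% air, 100% relative humidity. Endpoint by sulforhodamine B protein staining with spectrophotometric absorbance. Growth of treated cells reported as percent of untreated cells.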

[1] = read-out: EGFR (IC50 μM), PGT substrate, ATP 50 μM
[2] = read-out: Src (IC50 μM), PGT substrate, ATP 50 μM

Sequence of EGFR (P00533 25-1210): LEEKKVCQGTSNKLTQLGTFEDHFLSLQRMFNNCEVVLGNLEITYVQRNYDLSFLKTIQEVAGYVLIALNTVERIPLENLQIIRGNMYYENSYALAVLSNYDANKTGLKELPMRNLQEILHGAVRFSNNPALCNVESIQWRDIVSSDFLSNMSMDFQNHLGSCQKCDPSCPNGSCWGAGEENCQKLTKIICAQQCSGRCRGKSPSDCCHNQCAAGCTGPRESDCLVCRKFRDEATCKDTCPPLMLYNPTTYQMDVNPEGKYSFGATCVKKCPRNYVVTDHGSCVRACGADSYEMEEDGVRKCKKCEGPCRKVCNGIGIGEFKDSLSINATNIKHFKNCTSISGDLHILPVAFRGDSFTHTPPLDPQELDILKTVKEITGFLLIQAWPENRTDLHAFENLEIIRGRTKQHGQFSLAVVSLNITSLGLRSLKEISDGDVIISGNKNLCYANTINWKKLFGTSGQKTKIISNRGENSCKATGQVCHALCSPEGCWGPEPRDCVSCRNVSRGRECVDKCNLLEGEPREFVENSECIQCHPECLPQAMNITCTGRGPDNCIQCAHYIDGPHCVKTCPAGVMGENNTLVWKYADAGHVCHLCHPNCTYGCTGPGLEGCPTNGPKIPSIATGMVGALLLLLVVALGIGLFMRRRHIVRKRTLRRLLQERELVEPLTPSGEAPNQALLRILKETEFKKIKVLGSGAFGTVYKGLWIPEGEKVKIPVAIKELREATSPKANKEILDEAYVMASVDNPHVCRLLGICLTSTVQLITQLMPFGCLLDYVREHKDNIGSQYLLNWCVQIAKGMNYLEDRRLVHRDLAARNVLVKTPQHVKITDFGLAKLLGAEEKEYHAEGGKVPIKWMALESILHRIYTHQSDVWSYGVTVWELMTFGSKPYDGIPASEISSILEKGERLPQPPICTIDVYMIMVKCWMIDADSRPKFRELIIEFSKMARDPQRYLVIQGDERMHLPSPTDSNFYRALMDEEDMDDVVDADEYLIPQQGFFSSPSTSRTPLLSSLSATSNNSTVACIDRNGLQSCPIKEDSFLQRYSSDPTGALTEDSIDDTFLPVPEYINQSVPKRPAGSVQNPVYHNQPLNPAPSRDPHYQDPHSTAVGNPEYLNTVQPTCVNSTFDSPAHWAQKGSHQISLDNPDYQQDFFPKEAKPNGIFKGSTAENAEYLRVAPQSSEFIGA
Sequence of c-Src (P12931 whole entry): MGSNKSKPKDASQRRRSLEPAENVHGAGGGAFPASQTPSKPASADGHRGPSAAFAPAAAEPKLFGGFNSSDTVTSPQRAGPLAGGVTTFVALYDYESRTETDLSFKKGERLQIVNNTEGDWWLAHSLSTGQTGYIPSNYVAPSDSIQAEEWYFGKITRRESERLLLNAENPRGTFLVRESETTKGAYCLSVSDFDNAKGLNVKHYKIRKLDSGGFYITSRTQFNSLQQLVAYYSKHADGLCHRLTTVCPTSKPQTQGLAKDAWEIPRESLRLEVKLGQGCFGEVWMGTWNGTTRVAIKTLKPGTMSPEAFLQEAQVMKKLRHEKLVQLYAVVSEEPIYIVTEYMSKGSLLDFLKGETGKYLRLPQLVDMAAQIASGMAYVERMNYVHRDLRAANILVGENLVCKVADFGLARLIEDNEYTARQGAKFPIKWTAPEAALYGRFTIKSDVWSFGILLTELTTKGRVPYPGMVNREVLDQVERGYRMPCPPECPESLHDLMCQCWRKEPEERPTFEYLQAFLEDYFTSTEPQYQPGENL

| SMILES | IC50 (K-562; MTT, 24 h treatment) | IC50 (KG-1a; MTT, 24 h treatment) | IC50 (Jurkat; MTT, 24 h treatment) | IC50 (K-562; Homo sapiens, K562, 24 h) | IC50 (KG-1a; Homo sapiens, KG-1a, 24 h) | IC50 (Jurkat; Homo sapiens, Jurkat, 24 h) | IC50 (EGFR) | IC50 (c-Src) | activity at 10 µM (IL-6) | inhibition of STAT3 activation (STAT3) | IC50 (EGFR; [1]) | IC50 (c-Src; [2]) | inhibition at 10 µM (RPMI-8226 cell line) |
| --- | --- | --- | --- | --- | --- | --- | --- | --- | --- | --- | --- | --- | --- |
| N.N.[Cl][Pt][Cl] [Cisplatin, reference compound] | 3.21 ± 0.45 µM | 12.2 ± 3.41 µM | 15.1 ± 1.35 µM | – | – | – | – | – | – | – | – | – | – |
| O=C(CSc1nnc(-c2ccccc2)o1)Nc1ccc(C(=O)C=Cc2ccc(Cl)cc2)cc1 [Compound 8b, N-(4-(3-(4-Chlorophenyl)acryloyl)phenyl)-2-((5-phenyl-1,3,4-oxadiazol-2-yl)thio)acetamide] | – | – | – | 75.4 ± 4.61 µM | 82.2 ± 4.56 µM | 78.7 ± 2.13 µM | 35.1 ± 1.36 µM | 44.1 ± 3.5 µM | 30 to 75% | moderate activities | – | – | – |
| COc1ccc(C=CC(=O)c2ccc(NC(=O)CSc3nnc(-c4ccccc4)o3)cc2)cc1OC [Compound 8c, N-(4-(3-(3,4-Dimethoxyphenyl)acryloyl)phenyl)-2-((5-phenyl-1,3,4-oxadiazol-2-yl)thio)acetamide] | – | – | – | 69.5 ± 5.15 µM | 95.2 ± 3.88 µM | 75.2 ± 1.25 µM | 64.3 ± 3.56 µM | 57.3 ± 2.4 µM | 82 to 98% | – | – | – | – |
| COc1cc(C=CC(=O)c2ccc(NC(=O)CSc3nnc(-c4ccccc4)o3)cc2)cc(OC)c1OC [Compound 8d, N-(4-(3-(3.4.5-Trimethoxyphenyl)acryloyl)phenyl)-2-((5-phenyl-1,3,4-oxadiazol-2-yl)thio)acetamide] | 22.8 ± 1.32 µM | 31.3 ± 1.05 µM | 28.3 ± 0.62 µM | – | – | – | – | – | – | – | 11.2 ± 1.25 µM | 13.4 ± 1.6 µM | – |
| O=C(CSc1nnc(-c2ccc(Cl)cc2)o1)Nc1ccc(C(=O)C=Cc2ccc(Cl)cc2)cc1 [Compound 8f, 2-((5-(4-Chlorophenyl)-1,3,4-oxadiazol-2-yl)thio)-N-(4-(3-(4-chloro-phenyl)acryloyl)phenyl)acetamide] | – | – | – | 82.3 ± 3.08 µM | 91.5 ± 4.15 µM | 88.6 ± 1.35 µM | 64.7 ± 3.65 µM | 50.3 ± 3.5 µM | 82 to 98% | – | – | – | – |
| COc1ccc(C=CC(=O)c2ccc(NC(=O)CSc3nnc(-c4ccc(Cl)cc4)o3)cc2)cc1 [Compound 8g, 2-(5-(4-Chlorophenyl)-1,3,4-oxadiazol-2-ylthio)-N-(4-(3-(4-methoxy-phenyl)acryloyl)phenyl)acetamide] | – | – | – | 13.1 ± 1.65 µM | 55.6 ± 1.34 µM | 41.2 ± 0.91 µM | 12.7 ± 1.25 µM | 22.1 ± 2.15 µM | – | – | – | – | – |
| COc1ccc(C=CC(=O)c2ccc(NC(=O)CSc3nnc(-c4ccc(Cl)cc4)o3)cc2)cc1OC [Compound 8h, 2-(5-(4-Chlorophenyl)-1,3,4-oxadiazol-2-ylthio)-N-(4-(3-(3,4-dimethoxy-phenyl)acryloyl)phenyl)acetamide] | – | – | – | 72.1 ± 3.32 µM | 84.6 ± 5.21 µM | 78.1 ± 2.1 µM | 30.2 ± 2.35 µM | 41.4 ± 4.5 µM | – | – | – | – | – |
| COc1cc(C=CC(=O)c2ccc(NC(=O)CSc3nnc(-c4ccc(Cl)cc4)o3)cc2)cc(OC)c1OC [Compound 8i, 2-(5-(4-Chlorophenyl)-1,3,4-oxadiazol-2-ylthio)-N-(4-(3-(3,4,5-trimethoxyphenyl)acryloyl)phenyl)acetamide] | – | – | – | 55.3 ± 4.89 µM | 79 ± 3.02 µM | 62.6 ± 1.37 µM | 29.3 ± 3.65 µM | 43.7 ± 3.5 µM | – | – | – | – | – |
| COc1ccc(-c2nnc(SCC(=O)Nc3ccc(C(=O)C=Cc4ccccc4)cc3)o2)cc1 [Compound 8j, 2-(5-(4-Methoxyphenyl)-1,3,4-oxadiazol-2-ylthio)-N-(4-(3-phenylacryloyl)phenyl)acetamide] | – | – | – | 22.6 ± 2.34 µM | 25.2 ± 0.48 µM | 31.1 ± 0.46 µM | 11.5 ± 1.24 µM | 25.3 ± 1.56 µM | – | – | – | – | 31.3 to 144% |
| COc1ccc(-c2nnc(SCC(=O)Nc3ccc(C(=O)C=Cc4ccc(Cl)cc4)cc3)o2)cc1 [Compound 8k, 2-(5-(4-Methoxyphenyl)-1,3,4-oxadiazol-2-ylthio)-N-(4-(3-(4-chloro-phenyl)acryloyl)phenyl)acetamide] | – | – | – | 58.4 ± 3.75 µM | 71.1 ± 1.22 µM | 62.7 ± 2.71 µM | 18.3 ± 2.35 µM | 33.6 ± 2.35 µM | – | – | – | – | – |
| COc1ccc(/C=C/C(=O)c2ccc(NC(=O)CSc3nnc(-c4ccc(OC)cc4)o3)cc2)cc1 [Compound 8l, 2-(5-(4-Methoxyphenyl)-1,3,4-oxadiazol-2-ylthio)-N-(4-((E)-3-(4-methoxyphenyl)acryloyl)phenyl)acetamide] | – | – | – | 35.2 ± 2.05 µM | 38.3 ± 2.45 µM | 33.3 ± 1.22 µM | 12.3 ± 1.35 µM | 25 ± 3.46 µM | – | – | – | – | – |
| COc1ccc(-c2nnc(SCC(=O)Nc3ccc(C(=O)C=Cc4ccc(OC)c(OC)c4)cc3)o2)cc1 [Compound 8m] | 23.1 ± 0.28 µM | 31.5 ± 0.42 µM | 28.4 ± 0.85 µM | – | – | – | – | – | – | – | 10.2 ± 0.36 µM | 12.5 ± 0.3 µM | – |
| COc1ccc(-c2nnc(SCC(=O)Nc3ccc(C(=O)C=Cc4ccccc4)cc3)o2)cc1OC [Compound 8o, N-(4-Cinnamoylphenyl)-2-((5-(3,4-dimethoxyphenyl)-1,3,4-oxadiazol-2-yl)thio)acetamide] | – | – | – | 58.4 ± 5.45 µM | 65.6 ± 2.31 µM | 94.1 ± 5.31 µM | 71.1 ± 3.25 µM | 51.2 ± 5.6 µM | 82 to 98% | – | – | – | – |
| COc1ccc(C=CC(=O)c2ccc(NC(=O)CSc3nnc(-c4ccc(OC)c(OC)c4)o3)cc2)cc1 [Compound 8q, 2-((5-(3,4-Dimethoxyphenyl)-1,3,4-oxadiazol-2-yl)thio)-N-(4-(3-(4-methoxyphenyl)acryloyl)phenyl)acetamide] | – | – | – | 40.2 ± 2.82 µM | 45.3 ± 2.31 µM | 31.9 ± 1.3 µM | 11.4 ± 1.54 µM | 29.5 ± 1.23 µM | 30 to 75% | moderate activities | – | – | – |
| COc1ccc(C=CC(=O)c2ccc(NC(=O)CSc3nnc(-c4ccc(OC)c(OC)c4)o3)cc2)cc1OC [Compound 8r, 2-((5-(3,4-Dimethoxyphenyl)-1,3,4-oxadiazol-2-yl)thio)-N-(4-(3-(3,4-di-methoxyphenyl)acryloyl)phenyl)acetamide] | – | – | – | > 100 µM | 93.1 ± 1.14 µM | > 100 µM | 63.3 ± 2.36 µM | 76.2 ± 3.65 µM | 82 to 98% | – | – | – | – |
| COc1cc(-c2nnc(SCC(=O)Nc3ccc(C(=O)C=Cc4ccccc4)cc3)o2)cc(OC)c1OC [Compound 8t, N-(4-Cinnamoylphenyl)-2-((5-(3,4,5-trimethoxyphenyl)-1,3,4-oxadiazol-2-yl)thio)acetamide] | – | – | – | 73.2 ± 3.72 µM | 84.6 ± 1.28 µM | 76.4 ± 1.31 µM | 22.3 ± 2.35 µM | 40.2 ± 1.34 µM | 30 to 75% | – | – | – | – |
| COc1cc(-c2nnc(SCC(=O)Nc3ccc(C(=O)C=Cc4ccc(Cl)cc4)cc3)o2)cc(OC)c1OC [Compound 8u, N-(4-(3-(4-Chlorophenyl)acryloyl)phenyl)-2-((5-(3,4,5-trimethoxy-phenyl)-1,3,4-oxadiazol-2-yl)thio)acetamide] | – | – | – | 84.2 ± 4.36 µM | 95.7 ± 2.48 µM | > 100 µM | 55.4 ± 4.35 µM | 53.1 ± 5.6 µM | 82 to 98% | – | – | – | – |
| COc1ccc(C=CC(=O)c2ccc(NC(=O)CSc3nnc(-c4cc(OC)c(OC)c(OC)c4)o3)cc2)cc1OC [Compound 8w, N-(4-(3-(3,4-Dimethoxyphenyl)acryloyl)phenyl)-2-((5-(3,4,5-trimethoxyphenyl)-1,3,4-oxadiazol-2-yl)thio)acetamide] | – | – | – | 90.3 ± 2.91 µM | > 100 µM | > 100 µM | 48.3 ± 2.36 µM | 60.3 ± 2.5 µM | 82 to 98% | – | – | – | – |

— publication PMC6923798 (Bioorganic chemistry, 2018)
